What is called IC50 is the concentration that gives 50% inhibition. A low value points to inhibition by little substance. One may read the clearance as the volume of plasma or blood freed of the substance per unit of time. As usually defined, the bioavailability is the share of a dose that reaches the circulation, judged against a reference dose that is usually intravenous. The low end stands for little systemic uptake, the high end for much systemic uptake.

The source made the active and inactive calls. The rule behind the calls is not given here. Bounds are passed on as bounds.

A short description of data set [1]: Drug concentration in 5XFAD mouse brain at 75 ppm administered as rodent chow starting from 1.5 months and measured after 5 months. It counts as ADME, tissue-based. The following applies: route po, time 3.5 months, read-out: Ct. The method in brief: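 WT or 5xFAD mice were fed PLX3397 in AIN-76A chow at 600 ppm or 75 ppm from 1.5 to 5 months of age. Terminal brain and plasma drug concentrations were determined at study end.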

The target in the next data set is CDK7/Cyclin H/MNAT1 (Homo sapiens, UniProt P50613). Nature of the data set: Inhibition of CDK7/CyclinH/MNAT1 (unknown origin). It counts as protein-complex assay.
CDK7/Cyclin H/MNAT1, sequence (P51946 whole entry): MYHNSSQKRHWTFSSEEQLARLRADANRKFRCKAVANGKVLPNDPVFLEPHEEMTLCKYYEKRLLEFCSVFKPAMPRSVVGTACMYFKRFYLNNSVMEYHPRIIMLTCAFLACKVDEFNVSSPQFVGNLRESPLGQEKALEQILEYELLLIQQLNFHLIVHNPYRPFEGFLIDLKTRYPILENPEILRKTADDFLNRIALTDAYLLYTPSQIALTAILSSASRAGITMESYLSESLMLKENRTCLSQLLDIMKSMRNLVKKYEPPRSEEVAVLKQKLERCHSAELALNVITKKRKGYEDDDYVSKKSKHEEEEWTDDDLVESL
CDK7/Cyclin H/MNAT1, sequence (P50613 whole entry): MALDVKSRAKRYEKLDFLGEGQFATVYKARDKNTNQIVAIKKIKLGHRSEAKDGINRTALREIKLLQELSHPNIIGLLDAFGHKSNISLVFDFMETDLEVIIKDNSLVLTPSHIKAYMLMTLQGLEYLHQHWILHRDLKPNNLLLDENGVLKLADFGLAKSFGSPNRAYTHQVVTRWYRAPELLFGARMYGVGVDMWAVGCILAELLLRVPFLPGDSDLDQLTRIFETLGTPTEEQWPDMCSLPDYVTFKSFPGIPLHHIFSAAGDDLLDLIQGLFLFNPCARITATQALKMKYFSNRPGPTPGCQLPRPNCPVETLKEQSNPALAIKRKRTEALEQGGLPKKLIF
CDK7/Cyclin H/MNAT1, sequence (P51948 whole entry, further chain): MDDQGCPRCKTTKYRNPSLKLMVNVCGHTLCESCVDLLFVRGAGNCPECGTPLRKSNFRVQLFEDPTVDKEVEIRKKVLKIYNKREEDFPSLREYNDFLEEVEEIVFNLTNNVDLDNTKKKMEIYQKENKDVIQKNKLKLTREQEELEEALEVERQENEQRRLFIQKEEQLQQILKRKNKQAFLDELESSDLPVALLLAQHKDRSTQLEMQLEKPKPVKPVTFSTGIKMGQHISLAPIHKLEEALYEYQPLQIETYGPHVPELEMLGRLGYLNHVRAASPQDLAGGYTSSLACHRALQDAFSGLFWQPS
Data set [2] concerns Mus musculus. Nature of the data set: Effect on APP processing pathway in wildtype mouse assessed as full length APP protein signal intensity in cortex at 1200 ppm administered as rodent starting from 1.5 months and measured after 7 months (reference value: 0.124 to 27.917 %). It counts as functional. The note with it: route po, time 5.5 months, 4015 h.
Data set [3] can be described thus: Effect on Clec7a gene expression in 5XFAD mouse cortex at 1200 ppm administered as rodent chow starting from 1.5 months and measured after 7 months by RNA-Seq analysis (reference value: 2.323 to 6.756 RPKM). It counts as functional. The note with it: route po, time 5.5 months, 4015 h. The essentials:
(§1)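 WT and 5xFAD mice were treated with 1200 ppm PLX5622 chow or control chow from 1.5 to 7 months of age. Brains were microdissected into cortex, hippocampus and thalamus, and RNA was extracted from tissue powder. Whole-transcriptome RNA-Seq libraries were sequenced, with n = 4 per group per region (48 samples).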

The subject of data set [4] is Mus musculus. Kind of data set: Antialzheimer activity in 5XFAD mouse assessed as number of Thio-S positive plaques per FOV in somatosensory cortex at 1200 ppm administered as rodent chow starting from 1.5 months and measured after 7 months by Thio-S staining based confocal microscopic analysis (reference value: 22 to 106). In kind it is functional. The note with it: route po, time 5.5 months, 4015 h.

Data set [5] concerns the target Homeodomain-interacting protein kinase 2 (Homo sapiens, UniProt Q9H2X6). Kind of data set: Inhibition of HIPK2 (unknown origin).
A short description of data set [6]: Clearance in mouse at 1.92 mg/kg, iv administered as single dose. It counts as ADME, organism-based. The following applies: in vivo.
A short description of data set [7]: Effect on ccl6 gene expression in wild type mouse thalamus at 1200 ppm administered as rodent chow starting from 1.5 months and measured after 7 months by RNA-Seq analysis (reference value: 0.647 to 1.238 RPKM). In kind it is functional. The following applies: route po, time 5.5 months, 4015 h.
Data set [8] is described as follows: Effect on Clec7a gene expression in 5XFAD mouse thalamus at 1200 ppm administered as rodent chow starting from 1.5 months and measured after 7 months by RNA-Seq analysis (reference value: 3.412 to 4.381 RPKM). It counts as functional. The note with it: route po, time 5.5 months, 4015 h. The method in brief: as §1
The nature of data set [9]: Oral bioavailability in mouse at 45 mg/kg administered as single via gavage. It counts as ADME, organism-based. The note with it: in vivo.
Data set [10] has as its target T1, Macrophage colony-stimulating factor 1 receptor (Mus musculus) (UniProt P09581).
T1 sequence (whole entry): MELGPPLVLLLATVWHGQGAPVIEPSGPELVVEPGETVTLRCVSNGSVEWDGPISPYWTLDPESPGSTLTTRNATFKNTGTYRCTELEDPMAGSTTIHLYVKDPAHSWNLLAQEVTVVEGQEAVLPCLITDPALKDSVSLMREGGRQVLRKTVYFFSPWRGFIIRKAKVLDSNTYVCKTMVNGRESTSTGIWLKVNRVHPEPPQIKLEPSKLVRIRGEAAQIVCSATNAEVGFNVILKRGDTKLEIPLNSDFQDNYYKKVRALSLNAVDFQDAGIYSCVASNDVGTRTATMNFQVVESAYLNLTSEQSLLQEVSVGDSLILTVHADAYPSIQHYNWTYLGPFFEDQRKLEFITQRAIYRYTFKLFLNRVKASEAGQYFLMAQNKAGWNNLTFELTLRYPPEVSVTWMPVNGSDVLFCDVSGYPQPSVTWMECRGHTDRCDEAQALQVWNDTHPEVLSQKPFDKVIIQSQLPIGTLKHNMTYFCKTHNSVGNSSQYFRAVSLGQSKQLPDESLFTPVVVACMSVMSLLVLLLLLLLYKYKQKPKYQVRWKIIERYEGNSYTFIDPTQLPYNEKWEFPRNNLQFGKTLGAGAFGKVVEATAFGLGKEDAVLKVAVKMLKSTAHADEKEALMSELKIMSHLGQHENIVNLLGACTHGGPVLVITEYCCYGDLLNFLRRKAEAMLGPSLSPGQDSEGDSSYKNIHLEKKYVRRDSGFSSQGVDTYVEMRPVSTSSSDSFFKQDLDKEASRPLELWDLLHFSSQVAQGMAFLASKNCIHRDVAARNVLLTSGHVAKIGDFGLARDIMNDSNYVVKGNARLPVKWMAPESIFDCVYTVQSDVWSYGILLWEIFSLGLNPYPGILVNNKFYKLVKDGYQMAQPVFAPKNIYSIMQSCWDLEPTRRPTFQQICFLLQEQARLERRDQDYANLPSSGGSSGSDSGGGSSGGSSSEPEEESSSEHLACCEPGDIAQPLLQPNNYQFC
Nature of the data set: In vivo inhibition of CSF1R in wildtype mouse assessed as number of GFAP positive cell per FOV in […] cortex at 1200 ppm administered as rodent chow for 10 to 24 weeks by immunolabelling based confocal microscopic analysis (reference value: 17 to 92). It counts as functional. The following applies: route po, time 10-24 weeks.

Data set [11] is described as follows: Effect on Cst7 gene expression in 5XFAD mouse thalamus at 1200 ppm administered as rodent chow starting from 1.5 months and measured after 7 months by RNA-Seq analysis (reference value: 9.686 to 22.113 RPKM). In kind it is functional. The note with it: route po, time 5.5 months, 4015 h.
Data set [12] relates to Mus musculus. Kind of data set: Prevention of P2ry12 gene upregulation in 5XFAD mouse hippocampus at 1200 ppm administered as rodent chow starting from 1.5 months and measured after 7 months by Nanostring analysis. In kind it is functional, tissue-based. The note with it: route po, time 5.5 months.
For data set [13], the system named is Mus musculus. Kind of data set: Antialzheimer activity in 5XFAD mouse assessed as percent change in claudin-5 intensity of retro spinal cortex at 1200 ppm administered as rodent chow starting from 1.5 months and measured after 4 months by immunolabeling analysis relative to control. In kind it is functional. The note with it: route po, time 2.5 months, 1825 h.

Data set [14] deals with Protein kinase C alpha type (Homo sapiens, UniProt P17252). Nature of the data set: Inhibition of PRKCA (unknown origin).
In data set [15] the test system is Mus musculus. Nature of the data set: Antialzheimer activity in 5XFAD mouse assessed as time to locate platform at 1200 ppm administered as rodent chow for 10 to 24 weeks by Morris water maze test (reference value: 6.5 to 60 sec). The note with it: route po, time 10-24 weeks. It counts as functional. The essentials: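 Morris water maze: a circular pool was filled with opaque water (white paint added), and mice were given four trials per acquisition day. Twenty-four hours after the last acquisition day, the platform was removed for a 60 s probe trial. Mice had been on 1200 ppm PLX5622 or control chow for 10 or 24 weeks from 1.5 months of age.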

The target in data set [16] is Casein kinase I isoform gamma-3 (Homo sapiens, UniProt Q9Y6M4). Kind of data set: Inhibition of CSNK1G3 (unknown origin).
Casein kinase I isoform gamma-3, sequence (Q9Y6M4 whole entry, canonical isoform): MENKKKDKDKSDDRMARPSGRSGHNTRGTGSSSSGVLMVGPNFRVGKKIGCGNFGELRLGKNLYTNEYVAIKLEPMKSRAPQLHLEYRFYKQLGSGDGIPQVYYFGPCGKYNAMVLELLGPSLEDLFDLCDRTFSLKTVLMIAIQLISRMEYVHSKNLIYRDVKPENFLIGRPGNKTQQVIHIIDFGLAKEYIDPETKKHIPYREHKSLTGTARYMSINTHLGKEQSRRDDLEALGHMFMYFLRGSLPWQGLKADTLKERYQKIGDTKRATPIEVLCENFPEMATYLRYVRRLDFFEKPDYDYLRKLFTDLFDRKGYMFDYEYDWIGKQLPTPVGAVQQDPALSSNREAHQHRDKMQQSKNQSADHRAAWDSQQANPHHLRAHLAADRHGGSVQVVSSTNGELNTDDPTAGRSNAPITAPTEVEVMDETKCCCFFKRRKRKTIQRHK
Data set [17] relates to Mus musculus. Nature of the data set: Antialzheimer activity in 5XFAD mouse assessed as iron reactivity by measuring hemosiderin intensity of prussian blue staining in […] cortex at 1200 ppm administered as rodent chow starting from 1.5 months and measured after 4 months by confocal microscopic analysis (reference value: 0.1 to 8.816 a.u.). In kind it is functional. The following applies: route po, time 2.5 months, 1825 h. The essentials: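 Wild-type or 5xFAD mice fed PLX5622 (1200 ppm) in AIN-76A chow from 1.5 months of age, examined in 4- and 7-month-old cohorts. Brain sections stained with a Prussian blue kit per kit instructions to detect iron deposits (microbleeds).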

Homeodomain-interacting protein kinase 2, sequence (Q9H2X6 whole entry): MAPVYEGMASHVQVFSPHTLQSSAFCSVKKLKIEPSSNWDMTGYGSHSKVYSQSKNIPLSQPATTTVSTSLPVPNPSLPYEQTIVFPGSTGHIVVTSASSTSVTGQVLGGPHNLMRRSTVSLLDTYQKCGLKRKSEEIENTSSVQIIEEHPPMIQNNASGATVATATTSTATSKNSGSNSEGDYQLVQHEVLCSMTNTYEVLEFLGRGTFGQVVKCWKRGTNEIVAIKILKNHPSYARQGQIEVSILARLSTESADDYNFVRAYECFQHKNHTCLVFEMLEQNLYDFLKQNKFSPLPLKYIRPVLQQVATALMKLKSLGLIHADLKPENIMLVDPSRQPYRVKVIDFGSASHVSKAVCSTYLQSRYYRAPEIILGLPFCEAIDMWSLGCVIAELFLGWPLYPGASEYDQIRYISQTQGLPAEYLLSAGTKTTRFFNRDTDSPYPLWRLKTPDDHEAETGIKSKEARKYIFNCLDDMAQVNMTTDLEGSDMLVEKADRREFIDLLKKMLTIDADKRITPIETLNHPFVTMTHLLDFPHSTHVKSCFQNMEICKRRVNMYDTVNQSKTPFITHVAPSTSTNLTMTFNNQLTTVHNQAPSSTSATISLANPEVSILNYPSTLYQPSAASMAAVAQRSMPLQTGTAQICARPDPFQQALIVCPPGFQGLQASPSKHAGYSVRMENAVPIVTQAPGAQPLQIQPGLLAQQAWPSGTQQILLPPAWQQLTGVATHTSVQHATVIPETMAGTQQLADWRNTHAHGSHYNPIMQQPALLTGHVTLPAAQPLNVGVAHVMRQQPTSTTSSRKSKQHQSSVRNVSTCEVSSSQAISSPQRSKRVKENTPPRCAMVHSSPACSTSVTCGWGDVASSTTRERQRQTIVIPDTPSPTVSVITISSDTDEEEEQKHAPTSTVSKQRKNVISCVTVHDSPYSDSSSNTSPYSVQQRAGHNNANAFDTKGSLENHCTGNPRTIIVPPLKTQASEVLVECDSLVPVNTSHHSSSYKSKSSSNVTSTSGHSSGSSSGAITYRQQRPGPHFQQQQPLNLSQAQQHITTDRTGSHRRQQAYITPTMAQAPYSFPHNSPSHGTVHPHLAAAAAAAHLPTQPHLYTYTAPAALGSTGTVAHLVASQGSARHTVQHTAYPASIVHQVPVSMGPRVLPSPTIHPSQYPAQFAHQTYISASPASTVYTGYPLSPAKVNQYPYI

`FC(F)(F)c1ccc(CNc2ccc(Cc3c[nH]c4ncc(Cl)cc34)cn2)cn1` [PEXIDARTINIB]: in data set [1], the concentration at 2555 h was determined as 600 nM.

Regarding `COc1ncc(F)cc1CNc1ccc(Cc2c[nH]c3ncc(C)cc23)c(F)n1` [PLX-5622], the concentration for half-maximal inhibition (IC50) (against CDK7/Cyclin H/MNAT1; in data set [5]; in data set [14]; in [16]) was more than 1 µM each time. Moreover, the Activity with Mus musculus [2] is 0.823%; in [3], 0.051 RPKM; in the data set on Mus musculus [4], 2; in data set [7], 0 RPKM; in data set [8] it was 0 RPKM; in data set [10], 7. The Activity came out at 0.096 RPKM in data set [11] and 33.704% with Mus musculus [13]. In data set [6], this compound registered a clearance of 2.1 mL/min/kg. The same compound yielded a bioavailability in [9] of 59%. Further, in the data set on Mus musculus [12], the outcome was Active. In the data set on Mus musculus [15], the Time is on record as 9.2 s. In addition, in the data set on Mus musculus [17], the Flu intensity is given as 6.682 a.u.

(Values after ChEMBL document CHEMBL5649170, “Sustained microglial depletion with CSF1R inhibitor impairs parenchymal plaque development in an Alzheimer's disease model” (Nat Commun, 2019).)
